# High-throughput results: PubChem, PCMD
# A selection: hits, their analogues and other compounds. The true share with any hit is near 1.1%.
# eIF2B yeast act – modulators of yeast eIF2B activity. hit rate 0.91% among 27,000. AID 688. S. cerevisiae eIF2B-epsilon R284H, GCN4-lacZ luminescence. inhibition, % at 25 µM (by protocol);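 active = mutant luminescence inhibited past about 50% while wild type luminescence and mutant growth stay under set limits, limit read from the data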
#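 material = yeast eIF2B-epsilon R284H mutant carrying GCN4–beta-galactosidase fusion | schedule = 16 h growth with compound at 30 °C, 90 min Beta-Glo step | measured by = luminescence and A595 | compound dosing = one concentration, 25 µM, 0.25% DMSO | read-out basis = % inhibition of reporter signal and growth versus controls | buffer or medium = YPD medium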
# Yeast growth tox – Inhibits yeast growth, turbidity readout. S. cerevisiae wild-type growth, A595 turbidity, 16 h. growth inhibition, % at 25 µM (by protocol). hit rate 0.3% among 30,000;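 active = mutant and wild-type yeast strains alike exhibit over 30% growth inhibition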;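 also: 0% = untreated cell controls and 100% = YPD media blanks without cells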
#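 System: S. cerevisiae wild-type or eIF2Bepsilon-R284H mutant strain; times: 16 h growth with compound, 30 °C; signal: absorbance at 595 nm (turbidity); measure: growth inhibition (%) versus cell controls and blanks; compound: 25 µM single dose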
# The depositor's hits bear a star; nt = not tested or not shown.
SMILES,eIF2B yeast act,Yeast growth tox
COCC(=O)Nc1cc(OC)c(Cl)cc1OC,55*,-5
CCCc1nnc(NC(=O)CN2C(=O)c3ccccc3C2=O)s1,20,17
COC(=O)c1cc2ccccc2oc1=O,23,5
CC1CCN(C(=O)CSc2ccc3nnc(-c4ccccc4)n3n2)CC1,-7,5
CNC(=O)C1CC(=O)N(Cc2ccc3c(c2)OCO3)C(=Nc2ccc(OC)cc2)S1 (stereo not drawn),2,10
CCc1nnc(N2C(=O)c3cccc4cccc(c34)C2=O)s1,7,14
Cc1nc2c(Br)cc(Br)cc2cc1O,-20,35
N/C(Cc1ccc([N+](=O)[O-])cc1)=N\OC(=O)c1ccc([N+](=O)[O-])cc1,16,5
Cn1c(SC2C(=O)CC(C)(C)CC2=O)nnc1-c1ccco1,60*,5
Cc1ccc2nc(/C(C#N)=C\c3ccc(N4CCOCC4)o3)[nH]c2c1,65*,nt
CCCC(=O)Nc1sc(C(=O)OC)c(C)c1C(N)=O,58*,-9
CC1(C)Cc2c(sc3c2c(=N)n(Cc2ccco2)c(=O)n3Cc2ccc(F)cc2)CO1,57*,-23
O=C(Cc1ccccc1)N(c1ccc(F)cc1)C1C=CS(=O)(=O)C1 (stereo not drawn),56*,7
CC1=NN(C(=O)Cc2ccc([N+](=O)[O-])cc2)C(O)(c2ccccc2)C1 (stereo not drawn),nt,12
C=CCN(C(C)=O)C1CC(=O)N(c2ccc(OCCC)cc2)C1=O (stereo not drawn),nt,6
CCOC(=O)CSc1nnc(CNC(=O)c2ccc(OC)c(OC)c2)n1C,43,9
CCOC(=O)CC(=O)CSc1nc(-c2cccnc2)cc(C)c1C#N,3,2
CN1C(=O)NC(c2ccccc2)C2=C1CN(CCc1ccccc1)C2=O (stereo not drawn),-25,21
OC(Cn1cncn1)(c1ccccc1)c1ccccc1,nt,86*
Cc1nc(N2CCN(c3ccccc3)CC2)c2c3c(sc2n1)CCC3,-3,0
CC(C)(Oc1ccc(Cl)cc1)C(=O)NCc1ccco1,22,29
COc1ccc(N2C(=O)CC(Sc3nc(C)cc(C)c3C#N)C2=O)cc1 (stereo not drawn),-17,nt
CCOC(=O)COc1ccc(S(=O)(=O)NCc2ccncc2)cc1,-1,-11
Cc1nc2c3cc(Cl)ccc3n(CCN3CCCCC3)c2s1,-42,-24
CCc1nnc(NC(=O)[C@@H](NC(=O)c2cccc(S(=O)(=O)N3CCOCC3)c2)C(C)C)s1,2,-15
SMILES,eIF2B yeast act,Yeast growth tox
COc1ccccc1NC(=S)NNC(=O)c1ccccc1,58*,-8
CCOC(=O)c1c(N)nn(C(=O)C(C)C)c1-c1ccc(OC)cc1,12,-41
CCC(Sc1nc2sc(C(=O)OC)c(C)c2c(=O)n1N)C(=O)NCC1CCCO1 (stereo not drawn),50*,-22
CCCCC(=O)Nc1ccc(N2CCN(S(C)(=O)=O)CC2)cc1,62*,3
O=C(NC1CCCCC1)N1CCN(C(c2ccccc2)c2ccccc2)CC1,nt,0
CSc1nnc(-c2ccccc2)o1,2,4
COc1cccc(Oc2cn[nH]c2-c2ccc(OC)cc2O)c1,66*,-9
Cc1csc(NC(=O)CSc2nc(C)cs2)n1,16,10
O=C(c1ccc2c(c1)OCO2)N(c1ccc(F)cc1)C1C=CS(=O)(=O)C1 (stereo not drawn),56*,-4
COc1ccc(C2=CC(c3sccc3C)n3nnnc3N2)cc1 (stereo not drawn),56*,14
CC(=O)Oc1ccc(N2C(=O)C3C(C2=O)C2(C)C=CC3(C)O2)cc1 (stereo not drawn),39,61*
Cc1cc2c(c(=O)n1CCCn1ccnc1)C(c1ccco1)C(C#N)=C(N)O2 (stereo not drawn),-22,11
O=C(Cn1cc(C(F)(F)F)ccc1=O)N1CCN(S(=O)(=O)c2ccc(Cl)cc2)CC1,15,1
COc1cc(/C=C/C(=O)c2c(O)cc(C)oc2=O)cc(OC)c1O,11,12
Cc1c(NC(=O)c2cc(-c3cccs3)on2)c(=O)n(-c2ccccc2)n1C,18,5
Cc1ccc(CSCCNC(=O)c2ccc(Cl)c(S(=O)(=O)N3CCOCC3)c2)cc1,21,9
CCOC(=O)C1CCN(C(=O)c2cccnc2Cl)CC1,nt,1
COC(=O)C(NC(=O)c1ccco1)(Nc1nc(C)cs1)C(F)(F)F (stereo not drawn),52*,5
Cn1ccnc1C(O)c1cc(C(C)(C)C)c(O)c(C(C)(C)C)c1 (stereo not drawn),-9,14
Cc1cccc(C(=O)Nc2cccc(C(=O)N3CCOCC3)c2)c1,22,4
CC(C)NC(=O)CSc1nc2ccccc2c(=O)n1CCCOC(C)C,-5,8
Cc1c(O)c(CN2CCCC2)cc2c1oc(=O)c1ccccc12,58*,-2
CC(OC(=O)c1ccncc1)C(=O)Nc1cccc(Cl)c1 (stereo not drawn),18,nt
CC(C)(C)C(=O)C(Cc1ccccc1Cl)n1cncn1 (stereo not drawn),27,74*
CCOC(=O)C1(CC)NC(c2ccco2)C2C(=O)N(C)C(=O)C21 (stereo not drawn),-21,18
